# PLC-beta3 inh = inhibitors of human phospholipase C beta3; inhibition, % at 12.2 µM; Purified PLC-beta3, fluorogenic substrate, fluorescence; actives 0.18% (n = 370,000); Q01970; in the data active = inhibition above about 11%;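 also: 0% = median of compound wells on plate and 100% = full blocker control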
# Tn6 DDE FP = DD(E)-Tn6 binding inhibition, primary FP screen | P02675 | Fibrin DD(E) TRITC-Tn6 fluorescence polarization displacement | inhibition, % at 8.3 µM | actives 0.21% (n = 370,000);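 active = inhibition above a per-campaign cutoff: mean of compounds within control limits plus 3 SD, cut at about 15% in these data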;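 also: 0% = median of all compound wells on the plate and 100% = blocking peptide control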
# Tn7 DDE FP = disrupts Tn7 cyclic peptide binding to fibrin D-Dimer-E complex; FP displacement of FITC-Tn7 peptide from fibrin DD(E); 0% = median of compound wells per plate; inhibition, % at 8.3 µM; actives 0.13% (n = 370,000);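 active = inhibition above the mean of compounds falling within the control limits plus 3 SD of them, cut at about 14% in these data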;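 also: 0% = plate median of compound wells and 100% = 10 µM Aha-Tn7 peptide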
#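 system = human fibrin DD(E) protein | quantity = DD(E) 2 µM final | medium = Tris/NaCl/CaCl2 buffer, pH 7.8 | also added = labelled Tn7 tracer, 0.1 µM | compound dosing = single point at 8.3 µM | timing = compound with protein 10 min, then 3 h after probe, room temperature | signal = FP measurement | benchmarks = Aha-Tn7 high control | repeats = one replicate per compound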
# CendR NRP1 mod = modulators of CendR peptide binding to human neuropilin-1; inhibition, % at 25 µM; AID 602438; actives 0.85% (n = 360,000); FAM-RPARPAR peptide binding to NRP-1, fluorescence polarization; O14786;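 active = inhibition or corrected inhibition above about 18%, plus a signal ratio from 0.5 to 1.5, limit read from the data, passing the limit was not always enough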
# PLCg1 inh = blocks human PLC-gamma1 enzyme activity; P19174; actives 0.84% (n = 370,000); inhibition, % at 12.2 µM; purified PLC-gamma1, fluorogenic substrate, fluorescence
# proKLK7 act = activators of human kallikrein-7 zymogen | P49862 | purified proKLK7, EDANS-DABCYL substrate fluorescence; 100% is mature enzyme control, 0% vehicle | activation, % at 7 µM | actives 0.9% (n = 370,000);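 active = activation above the mean of all tested compounds plus 3 SD, computed per campaign excluding outliers beyond control limits, cut at about 13% in these data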
# PLCgamma1 ctr = PLC-gamma1 inhibition, counter-screen for PLC-beta3 hits; shares compounds with PLCg1 inh; AID 743258; actives 3.1% (n = 3,300); inhibition, % at 12.3 µM; purified PLC-gamma1, fluorogenic substrate, fluorescence
# PLCbeta3 conf = confirmation of human PLC-beta3 inhibitors | purified PLC-beta3, fluorogenic substrate fluorescence | actives 1% (n = 3,300) | inhibition, % at 12.3 µM | shares compounds with PLCg1 inh; in the data active = inhibition above about 11%
# * marks the source's active call; other numbers are inactive results; . = no result given. Most compounds without a hit are left out; they make up all but 3% or so of the library. Rule as the data show it, unless noted: active = inhibition above about 9.5%; inactive = the rest.
SMILES,PLC-beta3 inh,Tn6 DDE FP,Tn7 DDE FP,CendR NRP1 mod,PLCg1 inh,proKLK7 act,PLCgamma1 ctr,PLCbeta3 conf
Cc1cc(N2CCC[C@@H]2C)nc2ccccc12,-8,-2,3,.,6,.,.,.
CCOC(=O)c1cnn(-c2nc(C)cc(C)n2)c1N,5,1,-17,2,10*,-1,-2,-1
O=C(O)CCCN1C(=O)/C(=C\c2ccco2)SC1=S,-8,0,-4,-55,15*,0,23*,-5
Cc1cc(=O)oc2c3c(cc(OCC(=O)N[C@@H](CC(C)C)C(=O)O)c12)OC(C)(C)CC3,-157,-8,0,6,-117,-7,.,.
COC(=O)[C@H]1C[C@@]2(n3ccc4ccccc43)c3ccccc3N(S(=O)(=O)c3ccccc3)[C@H]2N1C(=O)CNC1CCCCC1,0,-10,-3,.,2,0,.,.
CC(=O)Nc1cccc(NC(=O)c2cc3ccccc3o2)c1,3,-3,1,2,9.7*,1,-7,-3
CCC[C@H]1[C@@H](OC(=O)NCc2ccc(Cl)cc2)CC[C@@]23CCCN2C(=O)CCC[C@@H]13,2,1,-5,.,1,.,.,.
Cn1c(SC/C=C/c2ccccc2)nnc1-c1cccnc1,9,-6,-11,.,12*,-1,1,1
CC(C)CNC(=O)OCc1cn(Cc2cc(F)ccc2F)nn1,-3,9,0,.,0,0,.,.
Cc1ccc(C(=O)Cn2c(C(=O)OCCO)cc3ccccc32)cc1,-2,7,0,2,11*,0,-9,-6
Cc1occc1-c1nnc(SCC(=O)Nc2ccncc2)n1-c1ccccc1,-1,-4,-4,.,2,1,.,.
Cn1cc(C(=O)N2CCCCCC2)c(=O)c2cc(S(=O)(=O)N3CCCCC3)ccc21,-4,2,0,-12,2,0,.,.
COC(=O)CN1CC(=O)N(c2ccccc2)C1=S,-3,-7,3,-2,10*,0,0,-5
COC(C[C@H]1O[C@H]1[C@@H](O)[C@H](C)OCc1ccccc1)OC,3,1,-2,1,2,0,.,.
CCC(=O)Nc1nnc(C)s1,6,3,0,15,10*,0,-3,0
N#CCC[C@@H]1CC[C@]2(CCCN(C(=O)c3cccnc3)C2)O1,4,7,-3,.,1,0,.,.
COC(=O)[C@@H](NC(=O)Nc1ccc2c(c1)OCCO2)C(C)C,2,5,1,-10,10*,0,0,0
Cc1ccc(F)cc1NC(=O)CCOc1ccccc1,11*,2,0,14,11*,0,5,4
CCOc1ccc(C)cc1S(=O)(=O)Nc1cccnc1,4,-2,1,18,9.8*,-1,-20,-2
CCCCN(CCCC)CC(O)COc1ccccc1C(=O)Nc1ccccc1 (configuration not stated),11*,-7,-13,2,7,0,0,0
CCc1ccccc1NCC(=O)Nc1ccc(Cl)c(C(F)(F)F)c1,8,-5,-4,-6,12*,0,-1,1
O=C(COC(=O)c1cnccn1)c1ccccc1,12*,-5,-2,9,-1,0,-4,0
O=C(OCC(=O)C12CC3CC(CC(C3)C1)C2)c1cnccn1,3,-3,-8,-10,12*,0,1,1
O=C(O)c1cc(N2CCCCC2)nc2ccccc12,-242,-5,4,5,-177,2,.,.
CCOC(=O)[C@@H]1CSCCS(=O)(=O)N1C(=O)[C@H](Cc1ccccc1)NC(=O)OC(C)(C)C,1,-3,-6,.,0,0,.,.
SMILES,PLC-beta3 inh,Tn6 DDE FP,Tn7 DDE FP,CendR NRP1 mod,PLCg1 inh,proKLK7 act,PLCgamma1 ctr,PLCbeta3 conf
O=C1c2ccccc2C(=O)c2c(NCc3cccnc3)cccc21,-4,6,1,-15,-3,-1,.,.
NC(=O)C1CCCN(C(=O)c2ccc(Cl)cc2)C1 (configuration not stated),6,0,-1,6,2,0,.,.
CCn1c(COc2ccccc2C)nnc1SCC(=O)N1CCC(C)CC1,2,3,-3,4,-5,0,.,.
COC(=O)[C@H](CC(C)C)NC(=O)Nc1ccc2c(c1)OCCO2,9,6,0,0,12*,0,-5,-3
O=C(C1CC1)N1CCc2cc(Br)c(S(=O)(=O)NCCCN3CCCCC3)cc21,-3,-2,-5,.,2,0,.,.
CC1CC(C)CN(C(=O)COC(=O)COc2ccccc2C#N)C1 (configuration not stated),1,9,-2,3,13*,0,-6,-2
COc1ccc(NC(=O)c2cnc3sccn3c2=O)cc1,-8,8,3,-12,-4,0,.,.
O=C(c1ccc(CS(=O)Cc2ccc(Cl)cc2)o1)N1CCN(c2ccc(F)cc2)CC1 (configuration not stated),-4,-1,-7,11,9.5*,0,-2,-2
O=C(CCc1nc(-c2ccccc2F)no1)NCCN1CCOCC1,14*,-6,5,-4,4,0,-14,3
CCN1C(=O)N(C(C)=O)[C@@H]2C[C@H](C(=O)N3CCCC3)[C@H](C)[C@H](c3ccccc3)C[C@@H]21,0,-2,-11,.,1,0,.,.
O=C(Nc1nc(-c2ccc(F)c(F)c2)cs1)Nc1ccc(F)cc1F,3,-2,-3,7,10*,1,3,-1
COc1ccc(C)cc1S(=O)(=O)N(CC(=O)N1CCOCC1)c1cc(C)cc(C)c1,-2,-1,0,15,10*,0,0,2
CN(Cc1ccccc1)S(=O)(=O)c1cccc(C(=O)OCc2ccccc2)c1,0,-5,-2,.,1,1,.,.
